Hits are enriched below; roughly 2.1% of the tested compounds scored in any of these assays.
PAX8 reporter: lowers PAX8-driven luciferase in RMG-I cells. RMG-I TPO-luciferase reporter, SteadyGlo, 24 h. inhibition, % at 12.6 µM. AID 652154. 1.2% of 360,000 active;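 active = mean replicate inhibition at least 60% with every replicate also reaching 60%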;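 also: luciferase light reporting Pax8 driven TPO promoter activity; plate controls were median of neutral control wells for no effect and mitoxantrone controls for full effect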
FN deposition inh: fibronectin deposition inhibition; AH1F fibroblasts, Alexa488-fibronectin deposition fluorescence, overnight; inhibition, % at 12.6 µM; 0.086% of 350,000 active; AID 743247;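 active = mean inhibition across replicates of 30% or more, regardless of how many single replicates reach that level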;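 also: positive control wells lacked labelled fibronectin entirely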
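test system = AH1F fibroblasts assembling fluorescent fibronectin matrix | quantity = 10000 AH1F cells per well | buffer or medium = DMEM plus 2% serum, read in PBS | doses = single dose, pinned | incubation = 1 h cell attachment, overnight exposure to compound and label | detection = fluorescence at 485 nm excitation, 525 nm emission | read-out basis = inhibition from reduced deposited-fibronectin fluorescence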
Shn3 3UTR inh: Schnurri-3 reporter inhibition in Clone20 osteoblasts; 0.52% of 360,000 active; Clone20 osteoblast Shn3 3'UTR firefly luciferase, 24 h; inhibition, % at 12.5 µM;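 active = mean inhibition of at least 75% with every replicate also reaching 75%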;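 also: 0% = median of neutral control wells and 100% = pilot-screen positive control compound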
LMP1 NFkB inh: reduces LMP1-driven NF-kappaB luciferase signal; 0.69% of 350,000 active; AID 504558; inhibition, % at 12.5 µM; LMP1-induced NF-kappaB luciferase reporter cells, luminescence; in the data active = inhibition above about 41%;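 also: 0% = neutral control wells and 100% = reference inhibitor control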
EWS-Fli block: blocks EWS/Fli oncoprotein-driven transcription; A673 NR0B1-luciferase reporter, viability-normalised; AID 651661; 0.67% of 350,000 active; inhibition, % at 12.6 µM;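 active = mean inhibition of at least 50% after viability correction, with every replicate also passing that limit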;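 also: firefly luciferase signal divided by Alamar Blue viability fluorescence both relative to DMSO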
aSyn 5UTR inh: MLPCN primary screen, SNCA 5' untranslated region; 0.82% of 300,000 active; alpha-synuclein 5'UTR reporter, inhibitor activity; AID 1813; inhibition, % (tested at 7.5 µM); in the data active = inhibition above about 60%;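 also: H4 neuroglioblastoma cells stably carrying SNCA 5'UTR luciferase fusion; 0% = DMSO wells and 100% = positive control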
* hit, by the source's call; ? = inconclusive; · = no result given.

SMILES	PAX8 reporter	FN deposition inh	Shn3 3UTR inh	LMP1 NFkB inh	EWS-Fli block	aSyn 5UTR inh
Cc1ccc(O)c(C(=O)c2cnn(-c3ccccc3)c2)c1	·	·	-55	6	·	-68
Nc1ccc2c(c1)C(=O)C(=O)c1ccccc1-2	·	·	97*	86*	·	130*
CC1(C)CC(Nc2ccc(Nc3ccccc3)cc2)CC(C)(C)N1	69*	20	9	-13	5	22
COc1ccccc1NC(=O)N1CC(=O)N2[C@H](CO)[C@@H](c3ccc(-c4ccc(C)cc4)cc3)[C@@H]2C1	-17	·	·	·	1	·
COc1ccccc1C(=O)N/C(=C/c1ccc(Br)cc1)C(=O)N1CCCC1	9	32*	0	-3	11	6
O=C(Nc1ccccc1F)N[C@H]1CC[C@@H](CC(=O)N2CCCCC2)O[C@@H]1CO	2	-2	·	·	3	·
CN=C1S/C(=C\c2ccc(O)c(Br)c2)C(=O)N1C	23	-5	-8	45*	6	-7
Nc1ccc(-c2cnc(N)c(C(=O)c3cccnc3)n2)cn1	·	·	20	67*	·	·
C[C@H](CO)N1C[C@H](C)[C@H](CN(C)Cc2ccc(C(F)(F)F)cc2)Oc2c(NC(=O)C3CC3)cccc2C1=O	·	·	·	·	1	·
C[C@H]1CN([C@@H](C)CO)C(=O)c2ccccc2-c2ccccc2CO[C@H]1CN(C)C(=O)CCC(F)(F)F	9	·	·	·	-3	·
CC(C)C(=O)Nc1ccc2c(c1)C(=O)N(C)[C@@H]1CC[C@@H](CC(=O)NCC3CC3)O[C@@H]1CO2	1	-5	·	·	1	·
O=C(C[C@H]1C=C[C@@H](NC(=O)C2CCC2)[C@@H](CO)O1)NCC1CC1	5	0	·	·	-2	·
CCN1C/C(=C/c2cccc([N+](=O)[O-])c2)C(=O)/C(=C/c2cccc([N+](=O)[O-])c2)C1	56	-5	99*	97*	·	·
COc1ccc2c(c1)/C(=C/c1cc(OC)c(OC)c(OC)c1)C(=O)N2	33	11	-3	1	63*	·
COc1ccc(-c2cc3c(=O)n(CC(=O)NCCCN4CCN(Cc5ccccc5)CC4)ncn3n2)cc1	-103	-4	71	50*	40	29
C[C@H]1CN([C@@H](C)CO)C(=O)c2cc(C#CC3CC3)cnc2O[C@H]1CN(C)C(=O)CC1CC1	·	-2	·	·	4	·
Cc1ccc(N/C=C/C(=O)c2cccs2)cc1	25	-16	10	16	59*	42
COc1ccccc1S(=O)(=O)N(C)C[C@@H]1OCc2cn(nn2)CCCC(=O)N([C@@H](C)CO)C[C@@H]1C	·	8	·	·	2	·
Cc1ccc(C(=O)NC(C#N)=C(Cl)Cl)cc1	43	24	·	·	77*	-191
O=C1C=C(c2c(O)ccc3ccccc23)c2ccccc2C1=O	83*	16	96*	12	57*	·
CC1(C)CC(CC(=O)Nc2nccs2)(c2ccccc2)CCO1 (stereo unspecified)	69*	2	0	9	-24	-17
CCOc1ccc(C(=O)Nc2cc(C)ccn2)cc1	24	-1	11	53*	?	65*
CCN(CC)S(=O)(=O)c1cccc(NC(=O)Nc2cccc(C(F)(F)F)c2)c1	102*	-6	65	46*	·	49
COc1ccc2[nH]c(C(=O)N/N=C/c3ccccc3OC)cc2c1	3	1	-35	-39	-4	-119
CCOc1ccc(-n2c(SCC(=O)Nc3ccc(Br)cc3)nc3n[nH]c(C)c3c2=N)cc1	15	28	56	-11	2	82*
SMILES	PAX8 reporter	FN deposition inh	Shn3 3UTR inh	LMP1 NFkB inh	EWS-Fli block	aSyn 5UTR inh
Cc1cc(C(=O)Nc2cnc3ccccc3c2)ccc1[N+](=O)[O-]	-117	-5	-45	-19	-74	-132
C[C@H](NC(=O)C[C@H]1CC[C@@H]2[C@H](COC[C@H](O)CN2C(=O)Nc2cccc(F)c2)O1)c1ccccc1	-24	1	·	·	-66	·
COCC(=O)Nc1ccc2c(c1)OC[C@H](C)N(C(=O)c1cnccn1)C[C@H](C)[C@@H](OC)CN(C)C2=O	-10	-8	·	·	-9	·
O=C(Nc1ccc(Cl)cc1)Nc1cccc(C(=O)O)c1	86*	0	15	62*	82*	42
C[C@H](CO)N1C[C@H](C)[C@H](CN(C)C(=O)Nc2cccc3ccccc23)Oc2ccc(NS(=O)(=O)c3ccccc3)cc2CC1=O	3	·	·	·	-11	·
CCOc1ccc(-c2nc(CSCC(=O)N3CCN(c4cccc(OC)c4)CC3)c(C)o2)cc1	38	-4	41	13	88*	68*
O=C(NC1CCCCC1)N1CC(=O)N2[C@H](C1)[C@@H](c1ccc(-c3cccc(F)c3)cc1)[C@@H]2CO	2	·	·	·	2	·
C[C@@H]1CN([C@@H](C)CO)C(=O)c2cccc(NC(=O)Nc3ccc(C(F)(F)F)cc3)c2O[C@@H]1CN(C)CC1CC1	46	·	·	·	0	·
CO[C@H]1CN(C)C(=O)c2cc(NC(=O)Nc3cc(F)ccc3F)ccc2OC[C@@H](C)N(C(=O)c2cnccn2)C[C@H]1C	-2	6	·	·	3	·
CCC(=O)N1CC2(C1)[C@H](c1ccc(-c3cccc(OC)c3)cc1)[C@@H](CO)N2C(C)=O	6	·	·	·	-6	·
COc1ccc(CNC(=O)C[C@H]2C=C[C@H](NC(=O)Nc3ccc4c(c3)OCO4)[C@H](CO)O2)cc1	-20	-8	·	·	-7	·
Cc1ccc(S(=O)(=O)N[C@H]2CC[C@@H](CC(=O)NCc3ccncn3)O[C@H]2CO)cc1	10	1	·	·	6	·
Cc1cc(C)cc(OCC(=O)OCC(=O)Nc2cc(S(=O)(=O)N3CCOCC3)ccc2Cl)c1	-4	3	1	2	-1	·
CC1Sc2ccc(S(=O)(=O)N3CCC(C(=O)Nc4cccc(Cl)c4)CC3)cc2NC1=O (stereo unspecified)	29	5	90*	6	·	-2
C[C@@H]1CCCCO[C@H](CN(C)C(=O)Cc2ccccc2)[C@H](C)CN([C@@H](C)CO)C(=O)c2cc(NC(=O)Nc3ccc(C(F)(F)F)cc3)ccc2O1	79*	·	·	·	-11	·
COc1ccc(-c2nc(CN3CCC(C(=O)N4CCOCC4)CC3)c(C)o2)cc1C	-9	7	54	66*	·	22
COc1ccc2c3c(n(C)c2c1)[C@@H](CO)N(Cc1ccc2c(c1)OCO2)CC31CCN(C(=O)C2CC2)CC1	·	·	·	·	-12	·
C=CCN=C1NN=C(c2cc(C)n(CCOC)c2C)CS1	56	2	4	45*	85*	86*
COc1ccc(N2CCN(Cc3nc(-c4ccc(Cl)cc4Cl)no3)CC2)cc1	·	·	-24	-11	·	-18
CCN(CC)CCNC(=O)c1cc(-c2cccnc2)nc2ccc(S(=O)(=O)N3CCC(C)CC3)cc12	20	-6	11	-10	63*	-17
O=[N+]([O-])c1ccc(Nc2ccccc2)c2nonc12	-18	2	-38	8	3	11
COC(=O)c1ccc(Oc2cc(C)nc(-n3nc(C)cc3C)n2)cc1	·	0	22	8	·	65*
COc1ccc(S(=O)(=O)N2CCC(C(=O)NC3CC3)CC2)cc1OC	15	5	-14	67*	·	0
CC(=NNc1nc2ccccc2o1)c1cc2ccccc2cn1	·	9	80	57*	27	·
COc1cc(CNC2CCCc3ccccc32)cc(OC)c1OC (stereo unspecified)	21	-3	4	-16	11	17

Screening results deposited in PubChem by Broad Institute.
